According to the array DNA melting data of Ke et al. (doi:10.1101/2024.01.08.574731):

Legend:
[1] = melting temperature; fluorescence melt of hairpins on a sequencing array, two-state fit, raised by 9.35 °C to match UV melts; conditions: sodium 0.088 M
Procedure, shortened: (§1)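 Folding enthalpy and melting temperature were estimated with bootstrapped two-state fits and combined across four replicates by inverse-variance weighting, with fitted temperatures raised by 9.35 °C to match UV melts. The data were Cy3 fluorescence of library hairpins, with annealed Cy3 and quencher oligos, on a sequenced MiSeq flow cell in 50 mM Na-HEPES pH 8.0, 25 mM NaCl, imaged in 2.5 °C steps up to 60 °C and normalised to pre-quench Cy3 and control constructs.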

[2] = folding enthalpy; higher = less favourable; fluorescence melt of hairpins on a sequencing array, two-state fit; conditions: sodium 0.088 M
Procedure, shortened: as §1

Sequence	Tm [1]	folding enthalpy [2]
GCTCCGACGAAAGTCAGC (((..(((....))))))	32.2 °C	-13.3 kcal/mol
GCTCCGCGAAAGCATAGC (((..((....))..)))	33.1 °C	-10.1 kcal/mol
GCTCCGCGAAAGCCGCGC ((.(.((....)).).))	36.2 °C	-11.8 kcal/mol
GCTCCGCGAAAGCCGTGC ((.(.((....)).).))	39.1 °C	-9.49 kcal/mol
GCTCCGCGAAAGCTCAGC (((..((....))..)))	27.2 °C	-9.77 kcal/mol
GCTCCGCGAAAGCTGCGC ((.(.((....)).).))	44.4 °C	-14.5 kcal/mol
GCTCCGGCGAAAGCCAGC (((..(((....))))))	32.6 °C	-11.2 kcal/mol
GCTCCGGGAAACCGAAGC (((.(((....))).)))	47.5 °C	-27.9 kcal/mol
GCTCCTCGAAAGAGAAGC (((.(((....))).)))	46.1 °C	-29.4 kcal/mol
GCTCGAACGAAAGTTAGC (((..(((....))))))	31.5 °C	-12.1 kcal/mol
GCTCGACCGAAAGGTAGC (((..(((....))))))	39 °C	-13.8 kcal/mol
GCTCGACGAAAGTCAGC (((.(((....))))))	51.6 °C	-19.3 kcal/mol
GCTCGACGAAAGTCTAGC (((.(((....))).)))	49.6 °C	-41.8 kcal/mol
GCTCGAGCGAAAGCTAGC (((..(((....))))))	39.1 °C	-13.2 kcal/mol
GCTCGAGGAAACTCAAGC (((.(((....))).)))	37.7 °C	-30.7 kcal/mol
GCTCGCCGAAAGGCTAGC (((.(((....))).)))	54.6 °C	-27.9 kcal/mol
GCTCGCGAAAGCGTAGC ((((((....))).)))	61.9 °C	-19 kcal/mol
GCTCGCGAAAGCGTTAGC ((((((....)))..)))	45.9 °C	-14.1 kcal/mol
GCTCGCGGAAACGTGAGC ((((.((....)).))))	64.9 °C	-37.6 kcal/mol

Sequence	Tm [1]	folding enthalpy [2]
GCTCGCGGAAACGTGGGC ((.(.((....)).).))	50.2 °C	-34 kcal/mol
GCTCGGCGAAAGCTCAGC (((..((....))..)))	44.7 °C	-11.9 kcal/mol
GCTCGTGCGAAAGCAAGC (((..(((....))))))	45.5 °C	-7.01 kcal/mol
GCTCGTGGAAACATGAGC ((((.((....)).))))	54.5 °C	-37.1 kcal/mol
GCTCGTGGAAACATGGGC ((.(.((....)).).))	42.9 °C	-17.1 kcal/mol
GCTCGTGGAAACGCGAGC (((((.(....).)))))	63.2 °C	-47.9 kcal/mol
GCTCTAGCGAAAGCTAGC (((..(((....))))))	38.3 °C	-5.88 kcal/mol
GCTCTAGGAAACTAGAGC (((((((....)))))))	60.1 °C	-44.6 kcal/mol
GCTCTCGAAAGAGTAAGC ((((((....)))..)))	39.7 °C	-22.6 kcal/mol
GCTCTCGGAAACAAGAGC (((((.(....).)))))	40.2 °C	-33.6 kcal/mol
GCTCTGCCGAAAGGCAGC (((..(((....))))))	40 °C	-6.01 kcal/mol
GCTCTGCGAAAGCACTGC ((..(((....)))..))	31.6 °C	-10.7 kcal/mol
GCTCTGCGAAAGCCGAGC ((((.((....)).))))	60.1 °C	-25.2 kcal/mol
GCTCTGCGAAAGCCGTGC ((.(.((....)).).))	36.2 °C	-11.9 kcal/mol
GCTCTGCGAAAGCCTAGC (((..((....))..)))	36.6 °C	-14.7 kcal/mol
GCTCTGCGAAAGCTAAGC (((..((....))..)))	37.9 °C	-13.4 kcal/mol
GCTCTGGCGAAAGCCAGC (((..(((....))))))	31.5 °C	-6.82 kcal/mol
GCTCTTCCGAAAGGAAGC (((..(((....))))))	37.2 °C	-9 kcal/mol
